Source: PubChem (several laboratories)
TNAP inh no acc: inhibitors of human TNAP without phosphate acceptor. AID 1012. purified TNAP, CDP-star luminescence, 30 min. hit rate 0.26% among 200,000. P05186. inhibition, % at 20 µM;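 active means tissue-nonspecific alkaline phosphatase inhibition above about 50% at 20 µM in the single-dose screen, limit read from the data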;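 further: 0% = DMSO negative control and 100% = EDTA positive control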
Target sequence (P05186 whole entry, looked up): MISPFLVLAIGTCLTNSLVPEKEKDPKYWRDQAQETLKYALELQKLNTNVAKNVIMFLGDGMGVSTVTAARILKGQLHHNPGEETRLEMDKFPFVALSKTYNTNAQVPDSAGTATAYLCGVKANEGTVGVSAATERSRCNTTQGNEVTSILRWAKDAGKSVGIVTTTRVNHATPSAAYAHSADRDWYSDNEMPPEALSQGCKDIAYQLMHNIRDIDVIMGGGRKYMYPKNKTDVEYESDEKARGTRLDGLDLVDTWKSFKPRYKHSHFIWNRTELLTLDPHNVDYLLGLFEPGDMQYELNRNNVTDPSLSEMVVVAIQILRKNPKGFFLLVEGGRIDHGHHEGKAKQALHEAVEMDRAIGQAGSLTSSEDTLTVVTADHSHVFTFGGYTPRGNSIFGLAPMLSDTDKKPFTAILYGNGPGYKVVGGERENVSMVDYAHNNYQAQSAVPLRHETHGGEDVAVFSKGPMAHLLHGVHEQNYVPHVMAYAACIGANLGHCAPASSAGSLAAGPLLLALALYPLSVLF
TNAP inh hi DEA: TNAP (human) inhibition, high acceptor | P05186 | purified TNAP, CDP-star luminescence, 1 M DEA | inhibition, % at 20 µM | hit rate 0.03% among 200,000 | AID 1135;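 active means over 50% inhibition of tissue-nonspecific alkaline phosphatase at 20 µM in the single-dose screen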;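 further: plate controls were DMSO wells for no effect and EDTA-quenched wells as full inhibition for full effect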
TNAP act hiacc: activators of human TNAP at high phosphate acceptor concentration | activation factor at 20 µM | purified TNAP, CDP-star luminescence, 1 M DEA, 30 min; hits give high values; 0 = EDTA background, 1 = DMSO-only activity | P05186 | AID 1136 | 200,000 tested, under 10 active;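 active means activation factor at least 2 at 20 µM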
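Dosing: 20 µM single point. System: human TNAP. Amount: TNAP 1/800 final. Incubation: 30 min, room temperature. Read-out: TNAP activation factor scaled between EDTA and DMSO control wells. Signal: luminescence from CDP-star hydrolysis. Medium: 1 M DEA, pH 9.8, Mg2+, Zn2+. Control set: EDTA negative control, DMSO positive control.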
HMGR II inh: blocks class II HMG-CoA reductase of Enterococcus faecalis; purified E. faecalis HMGR, NADPH absorbance 340 nm kinetic; AID 1066; inhibition, % at 10 µM; hit rate 0.41% among 190,000;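 active means inhibition above a set limit, the median over all tested compounds plus 3 SD, cut at about 9.5% in these data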;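 further: enzyme runs in reverse so mevalonate oxidation gives rising NADPH absorbance; 0% = complete reaction with DMSO and 100% = background rate lacking mevalonate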
Insulin prom inh: TRM-6 insulin promoter activity inhibition; AID 1273; TRM-6 cells, insulin promoter-eGFP reporter, imaging; reporter expression induced with tamoxifen; inhibition, % at 2 µM; hit rate 0.9% among 130,000;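 active means inhibition above the mean plus 3 SD, with well images judged a real hit on visual review, cut at about 60% in these data, passing the limit was not always enough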
Starred values were filed as active, the others as inactive; i = inactive; . = not tested or not shown. In the library only some 1.2% were active in any assay of this set; here they are far more common.

SMILES	TNAP inh no acc	TNAP inh hi DEA	TNAP act hiacc	HMGR II inh	Insulin prom inh
Cc1nnc(SCC(=O)c2ccc(Cl)cc2)s1	-14	-3	1	-4	71*
Cc1ccc(N=c2ssnc2Cl)cc1	-26	-4	1	-5	-24
CCCCCCCCCC(=O)Nc1cccnc1	-4	-6	1.1	10*	.
Cc1nc2c(Cl)cc(Cl)cc2[nH]1	-9	-7	1.1	3	73*
COc1ccc(CNC(=O)C2CC(c3cccc(OC)c3)=NO2)cc1 (stereo unspecified)	-4	-8	1.1	-2	73*
O=C(COC(=O)c1cccnc1Cl)NCCC1=CCCCC1	-7	0	1	-1	26
C=C(C)CSc1nc2ncccc2[nH]1	66*	-5	1	0	71*
CCc1nc2oc3cc(OC)ccc3c(=O)c2c(=O)n1Cc1ccccc1	-3	2	1	-3	67*
CCOc1nc(NCc2ccco2)nc(Nc2ccccc2F)n1	-15	-4	1	13*	-92
CCc1nnc(NC(=O)CSc2nnc(Cc3ccccc3)n2-c2ccccc2)s1	-8	-5	1	-1	82*
CN(C)c1cccc(C(=O)OCC(=O)Nc2ccccc2Cl)c1	-7	-2	1	-8	75*
COc1cccc(-c2csc3nc[nH]c(=O)c23)c1	-7	-5	1.1	-8	89*
CC1Cc2ccccc2N1C(=O)C12CCC(C)(C(=O)C1)C2(C)C (stereo unspecified)	-6	-5	1.1	0	95*
CCOc1ccccc1N1CC(C(=O)Nc2ccc3c(c2)OCCO3)CC1=O (stereo unspecified)	-12	-1	1	12*	.
COCCn1c(SCC#N)nnc1-c1ccc(OC)cc1	-7	3	1	13*	-24
CCc1sc(/C=C(/C#N)C(N)=S)cc1[N+](=O)[O-]	-13	12	0.9	-11	.
CCC(=O)Nc1nc(-c2ccccc2)nc(SC)c1C(C)=O	-16	-3	1	-3	-64
Cc1cc(Nc2nn(C)c(N)c2C#N)ccc1F	-12	-5	1.1	-3	.
O=C(Nc1cccc(-c2cn3c(n2)SCC3)c1)c1ccc2c(c1)OCO2	-14	-4	1	4	0
N#Cc1ccsc1NC(=O)COc1ccc(-c2nnco2)cc1	-12	-8	1.1	0	65*
Cc1ccc2nc(-c3ccc(O)cc3)c(Nc3ccc4c(c3)OCCO4)n2c1	30	-7	1.1	-8	.
CC1CN(c2nc(-c3ccccc3)nc3ccccc23)CC(C)O1 (stereo unspecified)	4	1	1	-6	92*
CCOC(=O)C(C)Oc1ccc(OCc2ccccc2)cc1 (stereo unspecified)	-4	-1	1	0	56
O=C(O)c1ccc(CSc2nc3ccc(NC(=O)c4ccccc4C(=O)O)cc3s2)cc1	-14	-6	1.1	-2	-12
COc1cc(C)nc(Oc2ccc(OCCOc3ccccc3)nn2)n1	-1	3	1	19*	.
SMILES	TNAP inh no acc	TNAP inh hi DEA	TNAP act hiacc	HMGR II inh	Insulin prom inh
CCOC(=O)c1oc2c(c1C)/C(=N/O)CCC2	-9	0	1	-6	88*
CC1(C)CC2CC(C)(CN2C(=O)COC(=O)CNC(=O)c2ccc(Cl)c(Cl)c2)C1 (stereo unspecified)	-54	-1	1	-2	.
c1ccc(-n2ncc3c(NCc4ccc5c(c4)OCO5)ncnc32)cc1	-11	-4	1	-11	-406
Cc1sc2ncnc(SCC(=O)N(C(C)C)C(C)C)c2c1C	6	8	0.9	11*	.
COc1ccc(NC(=O)CSc2nc3ccccc3c(=O)n2CCCN2CCC(C)CC2)c(OC)c1	-4	-1	1	0	-27
O=C(Nc1ccc(S(=O)(=O)Nc2ccccc2)cc1)C1COc2ccccc2O1 (stereo unspecified)	0	4	1	15*	-31
CN(C)c1ccc(/C=C/C=C2/SC(=S)N(c3ccccc3)C2=O)cc1	55*	54*	0.5	3	-296
Cc1ccc(/C=C/C(=O)N2CCC(Cc3ccccc3)CC2)cc1	-13	-4	1	1	25
COc1cccc(/C=C/C(=C2/C(=O)N(c3ccccc3)N=C2C)c2ccccc2)c1OC	7	4	1	-4	.
COc1ccc(CNn2c(-c3cccs3)nc3ccccc3c2=O)cc1OC	-7	-3	1	-4	-36
COc1ccc(CN2C(=O)CCC2(C)C(=O)NC2CCCC2)c(OC)c1 (stereo unspecified)	-6	0	1	-4	70*
COc1ccc(C(=O)c2ccc(OC)c3cccc(O)c23)cc1OC	0	4	1	-7	-10
CCCOP(=O)(OCCC)c1nc(-c2ccccc2)oc1NCc1ccccc1	2	2	1	17*	0
COc1ccc(OC)c(C(=O)c2ccccc2)c1	-3	-1	1	-4	81*
COC(=O)c1ccc(NC(=O)CN(C)Cc2cccc(F)c2)cc1	-10	-2	1	11*	.
CCCN1CCN(C(=O)Cn2cnc3ccc(S(=O)(=O)N4CCC(C)CC4)cc3c2=O)CC1	-1	0	1	1	.
CCN1C(=O)/C(=C\C=C\c2ccccc2[N+](=O)[O-])SC1=S	4	9	0.9	18*	22
CCOc1ncccc1C(=O)NCCN1C(=O)S/C(=C/c2cccs2)C1=O	-10	3	1	-6	38
Cc1cc(C)c(S(=O)(=O)Nc2ccc(O)c(Sc3ncn[nH]3)c2)c(C)c1	72*	1	1	-2	-38
COc1cccc(C2c3c(-c4ccccc4)n[nH]c3C(=O)N2c2ccc(C(=O)O)cc2)c1 (stereo unspecified)	10	-3	1	-7	-20
COc1ccc(CCNC(=S)NCc2ccc(Cl)c(Cl)c2)cc1OC	-80	-6	1.1	-2	.
Cc1cccc(C)c1OCC(=O)N=Nc1c(O)[nH]c2ccc(Br)cc12	-18	0	1	-1	-42
C=C(C)C1CC=C(C)/C(=N/NC(=O)c2ccc(NC(=O)CC)cc2)C1 (stereo unspecified)	-3	1	1	-4	-35
O=C(O)c1cccc(NS(=O)(=O)c2ccc(Cl)c(C(=O)O)c2)c1	-9	-2	1	-1	.
COc1ccccc1/C=C/C(=C1/C(=O)N(c2ccccc2)N=C1C)c1ccc(C)cc1	12	15	0.8	-2	71*
Cc1ccc(C)c(N=C2CCCN2Cc2ccccc2)c1C#N	-7	6	0.9	13*	31
Cc1cc(C)c2c(N)c(-c3nc4ccccc4[nH]3)sc2n1	-15	-9	1.1	-1	33
O=C(O)c1ccc(N2C(=O)/C(=C/C=C/c3ccccc3)SC2=S)cc1	6	-4	1	0	.
O=C(NCc1ccccc1Cl)C(=O)NCC(c1ccco1)N1CCOCC1 (stereo unspecified)	-11	-2	1	-1	78*
